Screen size: about 330,000 compounds; about 220 (0.067%) were called active.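 The calls were made as follows: active = response, share of CD8 T cells binding vesicles, and their 90th percentile fluorescence all below set limits (cut at about 80% in these data, passing the limit was not always enough); inactive = the rest, inconclusive results apart.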 This excerpt belongs to a sample that is enriched for actives.

This assay can be described thus: murine CD8 T cell vesicle adhesion modulation – mouse 2C CD8+ T cells, flow cytometry, primary screen (AID 2052).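 As to double positive events: binding gate set so that unloaded-vesicle control wells show 10% double positive cells.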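 As to response (vesicle binding): values below 100% mean blocked vesicle binding to the CD8+ T cells.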 The conditions noted are these: 2C CD8+ T cell-vesicle binding, at 7 µM, stronger effect = lower value; double positive events: measured here: CD8+ vesicle-bound cell fraction. The method in brief: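 Material: murine 2C transgenic CD8+ T lymphocytes / Also added: QL9-peptide-loaded Drosophila micro-vesicles bearing Ld, ICAM-1 and B7-1 / Schedule: binding step 1.5 h, 37 °C, antibody labelling 20 min, ice / Signal: flow cytometry, PE anti-B7-1 (FL2) versus Alexa647 anti-CD8 (FL8), PFA-fixed / Evaluation: percent CD8+ FL2 mean versus row control / Benchmarks: naked versus QL9-loaded vesicles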
For the compound `Cc1c(Cl)cccc1NC(=S)NCC(O)c1ccccc1` (configuration not stated), the double positive events was 56.7% and the response (vesicle binding) is 132% (inactive).

As to `CC1=C(C(=O)OC2CCCCC2)C(c2ccccc2F)NC(=O)N1` (configuration not stated), the double positive events stood at 33.6% and the response (vesicle binding) was 167% (inactive).

On to `CC1(C)C[C@H]2C3=CCC4[C@@]5(C)CC[C@H](O)[C@](C)(CO)C5CC[C@@]4(C)[C@]3(C)C[C@@H](O)[C@@]2(CO)[C@@H](O)[C@@H]1O` (some centres not stated), for which the double positive events was 14.8% and the response (vesicle binding) is 534% (inactive).

As to `Cc1noc(C)c1CSc1nnc2ccc3ccccc3n12`, the double positive events was 43.2% and the response (vesicle binding) was 196% (inactive).

In the case of `CCOc1cc(C2C(C(=O)OC(C)C)=C(C)NC3=C2C(=O)CCC3)cc([N+](=O)[O-])c1O` (configuration not stated), the double positive events came to 47.9% and the response (vesicle binding) was 162% (inactive).

On to `COc1ccccc1OCCn1c(SCC(N)=O)nc2ccccc21`, for which the double positive events was found to be 16% and the response (vesicle binding) is 348% (inactive).

In the case of `O=C(c1ccc2c(c1)OCO2)N1CCN(C(=O)c2ccco2)CC1`, the double positive events turned out to be 35.9% and the response (vesicle binding) is 148% (inactive).

On to `Cc1ccc(Cl)c(OCC(=O)N(C)CC(=O)Nc2ccc(N3CCOCC3)cc2)c1`, for which the double positive events was found to be 61.8% and the response (vesicle binding) was 424% (inactive).

Take `COc1ccc(C(=O)OCC(=O)NC(=O)CCSc2ccccc2)cc1`: the double positive events amounted to 48.7% and the response (vesicle binding) is 413% (inactive).

For the compound `CN(CCc1cnn(C)c1)Cc1cn(C)nc1-c1ccccc1F`, the double positive events worked out at 31.2% and the response (vesicle binding) was 291% (inactive).

Take `CC1(C)CC(=O)C=C(N2CCOCC2)C1`: the double positive events was determined as 19.8% and the response (vesicle binding) is 266% (inactive).

Turning to `O=C(Nc1ccc(CSc2ccccc2)cc1)c1ccc(CN2CCOCC2)cc1`, the double positive events worked out at 48.3% and the response (vesicle binding) is 264% (inactive).

For `O=C(CCc1nnc2ccc(NCc3ccco3)nn12)Nc1cc(F)ccc1F`, the double positive events was determined as 36.4% and the response (vesicle binding) is 186% (inactive).

In the case of `O=C(c1ccco1)N1CCN(CCOc2ccccc2)CC1`, the double positive events worked out at 23.1% and the response (vesicle binding) is 301% (inactive).

Regarding `O=C(O)c1[nH]c2ccccc2c1C(c1cccc(O)c1)c1c(C(=O)O)[nH]c2ccccc12`, the double positive events stood at 36.2% and the response (vesicle binding) is 361% (inactive).

On to `CC1(C)C2CC=C(/C=N/NC(=O)C3CC3)C1C2` (configuration not stated), for which the double positive events was determined as 55.1% and the response (vesicle binding) was 548% (inactive).

As for `CCOc1ccc2[nH]c(=O)c(CN(Cc3nnnn3CCc3ccccc3)CC3CCCO3)cc2c1` (configuration not stated), the double positive events stood at 50.9% and the response (vesicle binding) was 238% (inactive).

For the compound `Cc1sc2ncnc(N3CCC(C(=O)NNC(=O)c4ccc(F)cc4)CC3)c2c1C`, the double positive events worked out at 64.9% and the response (vesicle binding) is 227% (inactive).

As to `Cc1cccc(C(=O)N2CCCC(Nc3ccc(C(C)C)cc3)C2)n1` (configuration not stated), the double positive events is 11.9% and the response (vesicle binding) is 567% (inactive).

With `CC(=O)Nc1ccc(NC(=O)CSC2=NS(=O)(=O)c3ccccc3N2)cc1`, the double positive events amounted to 46.2% and the response (vesicle binding) was 285% (inactive).

As to `CC(C)c1ccc(N(C(=O)c2ccco2)C(C(=O)NC2CCCC2)c2cccnc2)cc1` (configuration not stated), the double positive events is 19.1% and the response (vesicle binding) is 176% (inactive).

In the case of `CN(CC(=O)NCCc1ccc(S(N)(=O)=O)cc1)CC(=O)Nc1ccc(Cl)cc1`, the double positive events is 39.4% and the response (vesicle binding) was 1090% (inactive).

On to `CC(NC(=S)Nc1ccccc1)C1COc2ccccc2O1` (configuration not stated), for which the double positive events was determined as 63% and the response (vesicle binding) was 843% (inactive).

For the compound `CCCC(CCC(=O)OC)(C(=O)OCC)c1csc(N)n1` (configuration not stated), the double positive events is 19.7% and the response (vesicle binding) is 485% (inactive).

Take `O=C(NCc1ccc2c(c1)OCO2)c1cc2c(s1)CS(=O)(=O)C2`: the double positive events came out at 37.5% and the response (vesicle binding) was 576% (inactive).

As for `COC(=O)NNC(=O)C1CCC(C)CC1` (configuration not stated), the double positive events is 13.1% and the response (vesicle binding) is 199% (inactive).

As for `CCOc1ccc(NC(=O)CC2C(=O)N(c3ccccc3)C(=O)N2CCOC)cc1` (configuration not stated), the double positive events was determined as 22.1% and the response (vesicle binding) is 526% (inactive).

In the case of `COc1ccc(/C=C2\N=C3CCCN3C2=O)cc1`, the double positive events turned out to be 16.6% and the response (vesicle binding) was 231% (inactive).

With `CN(C)/C=C(/C(=O)c1ccc(Cl)cc1)S(=O)(=O)c1ccccc1`, the double positive events was 37.1% and the response (vesicle binding) is 209% (inactive).

`NC(=O)Nc1ccccc1C(=O)NCCc1ccccc1`: the double positive events stood at 0% and the response (vesicle binding) was 0% (active).

For `CCCn1nnnc1NCc1ccc(OC)cc1`, the double positive events turned out to be 56.3% and the response (vesicle binding) is 308% (inactive).

Turning to `CCOc1ccc2[nH]c(=O)c(C(c3nnnn3CCOC)N3CCOCC3)cc2c1` (configuration not stated), the double positive events amounted to 11.4% and the response (vesicle binding) is 261% (inactive).

As for `O=C(COC(=O)c1ccc(NS(=O)(=O)c2cccs2)cc1O)Nc1ccc(F)cc1`, the double positive events was determined as 18.7% and the response (vesicle binding) is 74.7% (inactive).

Take `Cc1c(NC(=S)Nc2ccccc2)c(=O)n(-c2ccccc2)n1C`: the double positive events is 28% and the response (vesicle binding) is 297% (inactive).

As for `Cc1oc2c(F)c(F)c(F)c(F)c2c1S(=O)(=O)Nc1cccc(C(F)(F)F)c1`, the double positive events was 13.2% and the response (vesicle binding) is 170% (inactive).

For `Cc1nc2ccc(C(=O)N(C)CC3CCCN(CCc4ccc(Cl)cc4)C3)cc2[nH]1` (configuration not stated), the double positive events was 20.7% and the response (vesicle binding) is 442% (inactive).

For `CCc1ccc(CNC(=O)C2CCN(c3nnc(C)c4c(C)n(-c5ccc(C)cc5)nc34)CC2)cc1`, the double positive events amounted to 10.5% and the response (vesicle binding) was 623% (inactive).

As to `Nn1c(SCC(=O)Nc2nccs2)nncc1=O`, the double positive events worked out at 30.5% and the response (vesicle binding) is 224% (inactive).

For `Cn1nc(C(F)(F)F)c2cc(NC(=O)OCC(C)(C)C)sc21`, the double positive events stood at 43.1% and the response (vesicle binding) was 197% (inactive).

With `COc1cccc(C(=O)NNC(=O)/C=C/c2ccccc2)c1`, the double positive events was found to be 61.7% and the response (vesicle binding) is 433% (inactive).

`Brc1c(CSc2nncc3ccccc23)nc2ccccn12`: the double positive events came out at 26.2% and the response (vesicle binding) is 103% (inactive).

(Values after PubChem BioAssay AID2052 (NMMLSC, 2009).)
